Measurements reported in ChEMBL document CHEMBL1140994, “Ranking the selectivity of PubChem screening hits by activity-based protein profiling: MMP13 as a case study” (Bioorg Med Chem, 2009).
pIC50: −log10 of the molar value. Activity calls are given as the source filed them. The rule behind the calls is not given here.

Assays:
[1] = molecular target: Matrix metalloproteinase-16 (Homo sapiens) (UniProt P51512); assay: Inhibition of human recombinant MMP16 at 200 uM by HxBPyne probe-based competitive activity based protein profiling assay in presence of 5 uM HxBpane competitor
In short: (§1)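 Recombinant enzyme at 0.5 μM final in mouse liver soluble proteome (1 mg protein/mL in PBS). HxBPyne probe cocktail 0.5 μM total final, with inhibitor 200 μM or DMSO. Preincubated 30 min on ice, then UV 365 nm for 1 h on ice. Rhodamine-azide click chemistry, 1 h RT in dark. SDS-PAGE with in-gel fluorescence; band intensity given as % of DMSO control.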

[2] = molecular target: Matrilysin (Homo sapiens) (UniProt P09237); assay: Inhibition of human recombinant MMP7 at 200 uM by HxBPyne probe-based competitive activity based protein profiling assay in presence of 5 uM HxBpane competitor; in short: as §1
[3] = molecular target: Matrix metalloproteinase-14 (Homo sapiens) (UniProt P50281); assay: Inhibition of human recombinant MMP14 at 200 uM by HxBPyne probe-based competitive activity based protein profiling assay in presence of 5 uM HxBpane competitor; in short: as §1
[4] = molecular target: T1, Matrix metalloproteinase-9 (Homo sapiens, UniProt P14780); assay: Inhibition of human recombinant MMP9 by fluorogenic substrate assay
In short: (§2)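 Enzyme (MMP8 6 nM, MMP9 2 nM, MMP13 1.5 nM final) preincubated with inhibitor 30 min in 50 mM HEPES pH 7.5, 10 mM CaCl2, 0.05% Brij-35, at RT. Mca-PLGL-Dpa-AR-NH2 added at 5 μM; fluorescence (ex 328/em 393 nm) read each minute for 10 min. Initial rates by linear least squares; IC50 from variable-slope sigmoidal fit. Triplicate; mean with 95% CI.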

Neutrophil collagenase [5] = molecular target: T2, Neutrophil collagenase (Homo sapiens, UniProt P22894); assay: Inhibition of human recombinant MMP8 at 200 uM by HxBPyne probe-based competitive activity based protein profiling assay in presence of 5 uM HxBpane competitor; in short: as §1
[6] = molecular target: Stromelysin-1 (Homo sapiens) (UniProt P08254); assay: Inhibition of human recombinant MMP3 at 200 uM by HxBPyne probe-based competitive activity based protein profiling assay in presence of 5 uM HxBpane competitor; in short: as §1
[7] = molecular target: A disintegrin and metalloproteinase with thrombospondin motifs 1 (Homo sapiens) (UniProt Q9UHI8); assay: Inhibition of human recombinant ADAMTS1 at 200 uM by HxBPyne probe-based competitive activity based protein profiling assay in presence of 5 uM HxBpane competitor; in short: as §1
[8] = molecular target: Disintegrin and metalloproteinase domain-containing protein 17 (Homo sapiens) (UniProt P78536); assay: Inhibition of human recombinant ADAM17 at 200 uM by HxBPyne probe-based competitive activity based protein profiling assay in presence of 5 uM HxBpane competitor; in short: as §1
Neutrophil collagenase [9] = molecular target: T2, Neutrophil collagenase; assay: Inhibition of human recombinant MMP8 by fluorogenic substrate assay; in short: as §2
Target sequence in this assay (P22894 whole entry): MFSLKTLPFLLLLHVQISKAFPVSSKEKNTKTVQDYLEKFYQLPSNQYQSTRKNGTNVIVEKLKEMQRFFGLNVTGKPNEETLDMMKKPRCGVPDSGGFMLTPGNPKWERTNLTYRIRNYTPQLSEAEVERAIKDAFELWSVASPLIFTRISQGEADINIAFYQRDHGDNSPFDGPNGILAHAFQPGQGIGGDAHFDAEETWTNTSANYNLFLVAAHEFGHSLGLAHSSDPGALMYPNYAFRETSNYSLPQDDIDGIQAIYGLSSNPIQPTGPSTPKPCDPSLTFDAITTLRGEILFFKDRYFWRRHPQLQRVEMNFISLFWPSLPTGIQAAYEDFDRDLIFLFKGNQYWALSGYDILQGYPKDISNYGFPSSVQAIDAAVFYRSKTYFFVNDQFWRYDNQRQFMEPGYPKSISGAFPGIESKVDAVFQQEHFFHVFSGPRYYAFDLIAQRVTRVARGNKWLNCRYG

[10] = molecular target: T3, Stromelysin-3 (Homo sapiens) (UniProt P24347); assay: Inhibition of human recombinant MMP11 at 200 uM by HxBPyne probe-based competitive activity based protein profiling assay in presence of 5 uM HxBpane competitor; in short: as §1
T3 sequence (whole entry): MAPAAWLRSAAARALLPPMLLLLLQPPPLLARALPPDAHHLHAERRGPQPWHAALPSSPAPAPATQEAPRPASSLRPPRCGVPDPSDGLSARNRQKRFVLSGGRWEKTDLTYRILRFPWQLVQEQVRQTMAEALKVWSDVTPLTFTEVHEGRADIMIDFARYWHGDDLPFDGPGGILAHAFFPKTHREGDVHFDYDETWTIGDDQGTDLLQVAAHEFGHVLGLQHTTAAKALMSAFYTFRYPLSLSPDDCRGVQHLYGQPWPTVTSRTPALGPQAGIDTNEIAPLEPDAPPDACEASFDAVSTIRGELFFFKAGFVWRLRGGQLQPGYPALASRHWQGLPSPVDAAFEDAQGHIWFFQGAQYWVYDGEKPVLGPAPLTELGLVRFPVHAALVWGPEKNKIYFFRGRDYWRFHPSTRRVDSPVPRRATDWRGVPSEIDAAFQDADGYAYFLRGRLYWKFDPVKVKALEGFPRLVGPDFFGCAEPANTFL

[11] = molecular target: Disintegrin and metalloproteinase domain-containing protein 12 (Homo sapiens) (UniProt O43184); assay: Inhibition of human recombinant ADAM12 at 200 uM by HxBPyne probe-based competitive activity based protein profiling assay in presence of 200 uM HxBpane competitor
In short: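 Metalloprotease at 1.6 μM final in PBS, without liver proteome. HxBPyne probe cocktail 20 μM final, with inhibitor 200 μM or DMSO. Preincubated 30 min on ice, then irradiated 365 nm for 1 h on ice. Rhodamine-azide click chemistry, then SDS-PAGE and in-gel fluorescence scanning. Integrated band intensity expressed as % of DMSO control.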

[12] = molecular target: A disintegrin and metalloproteinase with thrombospondin motifs 4 (Homo sapiens) (UniProt O75173); assay: Inhibition of human recombinant ADAMTS4 at 200 uM by HxBP-Rh probe-based competitive activity based protein profiling assay in presence of 200 uM HxBP-alkyne
In short: (§3)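 Enzyme 0.5 μM final, in PBS (ADAMTS4, neprilysin) or in 1 mg/mL mouse liver soluble proteome (MMP9). HxBP-Rh probe 0.5 μM final with 200 μM inhibitor or DMSO. Preincubated 30 min on ice, UV 365 nm 1 h on ice. Deglycosylated with PNGase F, then SDS-PAGE with fluorescence scanning. Activity given relative to DMSO control.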

[13] = molecular target: Neprilysin (Homo sapiens) (UniProt P08473); assay: Inhibition of human recombinant neprilysin at 200 uM by HxBP-Rh probe-based competitive activity based protein profiling assay in presence of 200 uM HxBP-alkyne; in short: as §3
Collagenase 3 = Collagenase 3 (Homo sapiens, UniProt P45452); assay: Inhibition of human recombinant MMP13 by HxBPyne probe-based competitive activity based protein profiling assay
[14] = molecular target: Matrix metalloproteinase-24 (Homo sapiens) (UniProt Q9Y5R2); assay: Inhibition of human recombinant MMP24 at 200 uM by HxBPyne probe-based competitive activity based protein profiling assay in presence of 5 uM HxBpane competitor; in short: as §1
[15] = molecular target: T1, Matrix metalloproteinase-9; assay: Inhibition of human recombinant MMP9 at 200 uM by HxBP-Rh probe-based competitive activity based protein profiling assay in presence of 200 uM HxBP-alkyne; in short: as §3
[16] = molecular target: Stromelysin-2 (Homo sapiens) (UniProt P09238); assay: Inhibition of human recombinant MMP10 at 200 uM by HxBPyne probe-based competitive activity based protein profiling assay in presence of 5 uM HxBpane competitor; in short: as §1
[17] = molecular target: Macrophage metalloelastase (Homo sapiens) (UniProt P39900); assay: Inhibition of human recombinant MMP12 at 200 uM by HxBPyne probe-based competitive activity based protein profiling assay in presence of 5 uM HxBpane competitor; in short: as §1
[18] = molecular target: Endoplasmic reticulum aminopeptidase 1 (Homo sapiens) (UniProt Q9NZ08); assay: Inhibition of human recombinant PILS-AP at 200 uM by HxBPyne probe-based competitive activity based protein profiling assay in presence of 5 uM HxBpane competitor; in short: as §1
Endoplasmic reticulum aminopeptidase 1 (Homo sapiens), sequence (Q9NZ08 whole entry): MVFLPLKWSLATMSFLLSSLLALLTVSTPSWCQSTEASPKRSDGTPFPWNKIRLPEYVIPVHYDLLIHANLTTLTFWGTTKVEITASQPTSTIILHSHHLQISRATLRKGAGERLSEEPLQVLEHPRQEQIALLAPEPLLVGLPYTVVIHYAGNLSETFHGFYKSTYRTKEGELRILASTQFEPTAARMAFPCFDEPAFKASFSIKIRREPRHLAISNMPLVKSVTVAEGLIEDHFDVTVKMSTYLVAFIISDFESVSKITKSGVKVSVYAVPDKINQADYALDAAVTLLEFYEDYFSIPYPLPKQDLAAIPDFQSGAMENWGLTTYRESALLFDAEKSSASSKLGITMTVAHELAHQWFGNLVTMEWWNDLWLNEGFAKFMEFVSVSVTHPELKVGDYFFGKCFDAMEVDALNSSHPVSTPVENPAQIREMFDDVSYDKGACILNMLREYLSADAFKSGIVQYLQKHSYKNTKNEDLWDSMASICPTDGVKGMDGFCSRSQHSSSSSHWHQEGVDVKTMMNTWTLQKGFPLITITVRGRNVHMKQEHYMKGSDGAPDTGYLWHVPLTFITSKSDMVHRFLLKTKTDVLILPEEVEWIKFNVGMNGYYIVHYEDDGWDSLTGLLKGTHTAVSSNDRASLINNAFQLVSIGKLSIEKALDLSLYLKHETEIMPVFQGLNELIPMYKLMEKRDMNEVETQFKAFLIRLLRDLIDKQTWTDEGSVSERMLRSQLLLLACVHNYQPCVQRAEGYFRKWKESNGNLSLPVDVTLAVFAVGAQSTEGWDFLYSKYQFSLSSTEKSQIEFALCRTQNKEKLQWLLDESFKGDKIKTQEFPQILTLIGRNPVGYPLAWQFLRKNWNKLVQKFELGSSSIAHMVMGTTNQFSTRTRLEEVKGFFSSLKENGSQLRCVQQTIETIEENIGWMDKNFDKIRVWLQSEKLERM

T1 sequence (P14780 whole entry): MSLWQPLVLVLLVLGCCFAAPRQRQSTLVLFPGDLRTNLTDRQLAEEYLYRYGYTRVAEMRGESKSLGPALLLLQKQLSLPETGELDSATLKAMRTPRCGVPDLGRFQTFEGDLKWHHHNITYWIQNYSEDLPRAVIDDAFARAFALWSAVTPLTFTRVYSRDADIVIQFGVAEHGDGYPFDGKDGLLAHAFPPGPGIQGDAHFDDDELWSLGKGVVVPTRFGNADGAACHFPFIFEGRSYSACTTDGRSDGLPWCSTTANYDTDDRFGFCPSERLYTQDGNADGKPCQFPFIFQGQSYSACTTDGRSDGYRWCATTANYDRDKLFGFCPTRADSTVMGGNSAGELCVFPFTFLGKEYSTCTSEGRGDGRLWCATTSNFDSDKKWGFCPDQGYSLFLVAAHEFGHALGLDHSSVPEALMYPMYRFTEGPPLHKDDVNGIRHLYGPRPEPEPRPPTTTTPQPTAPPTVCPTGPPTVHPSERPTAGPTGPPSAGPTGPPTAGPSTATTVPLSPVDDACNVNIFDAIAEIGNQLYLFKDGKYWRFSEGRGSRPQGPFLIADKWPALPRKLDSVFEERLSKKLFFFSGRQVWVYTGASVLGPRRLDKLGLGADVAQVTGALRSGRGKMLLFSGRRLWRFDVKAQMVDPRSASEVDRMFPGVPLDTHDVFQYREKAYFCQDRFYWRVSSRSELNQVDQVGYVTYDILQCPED
Macrophage metalloelastase (Homo sapiens), sequence (P39900 106-470 limits assumed): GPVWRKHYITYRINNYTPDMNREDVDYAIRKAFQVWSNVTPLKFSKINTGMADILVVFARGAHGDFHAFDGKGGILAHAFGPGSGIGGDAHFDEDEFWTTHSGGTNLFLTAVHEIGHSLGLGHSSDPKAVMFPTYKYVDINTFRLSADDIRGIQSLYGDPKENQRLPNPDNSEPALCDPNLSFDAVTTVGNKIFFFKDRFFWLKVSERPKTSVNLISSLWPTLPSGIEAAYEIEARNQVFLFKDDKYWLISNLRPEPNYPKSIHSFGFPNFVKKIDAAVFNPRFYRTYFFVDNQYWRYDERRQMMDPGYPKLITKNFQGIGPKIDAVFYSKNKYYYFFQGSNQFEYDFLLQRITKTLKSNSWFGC
Stromelysin-2 (Homo sapiens), sequence (P09238 99-476 limits assumed): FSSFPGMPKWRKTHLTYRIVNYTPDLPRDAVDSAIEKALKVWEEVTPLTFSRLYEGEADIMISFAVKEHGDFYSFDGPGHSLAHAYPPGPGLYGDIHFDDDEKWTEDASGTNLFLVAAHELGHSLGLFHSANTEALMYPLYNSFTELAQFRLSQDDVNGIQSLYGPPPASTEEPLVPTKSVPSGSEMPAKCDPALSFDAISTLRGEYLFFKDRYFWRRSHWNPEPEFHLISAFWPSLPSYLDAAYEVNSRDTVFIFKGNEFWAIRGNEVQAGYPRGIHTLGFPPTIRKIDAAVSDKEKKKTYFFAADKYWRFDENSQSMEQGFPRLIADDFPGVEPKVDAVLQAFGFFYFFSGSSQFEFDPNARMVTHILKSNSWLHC
Neprilysin (Homo sapiens), sequence (P08473 whole entry): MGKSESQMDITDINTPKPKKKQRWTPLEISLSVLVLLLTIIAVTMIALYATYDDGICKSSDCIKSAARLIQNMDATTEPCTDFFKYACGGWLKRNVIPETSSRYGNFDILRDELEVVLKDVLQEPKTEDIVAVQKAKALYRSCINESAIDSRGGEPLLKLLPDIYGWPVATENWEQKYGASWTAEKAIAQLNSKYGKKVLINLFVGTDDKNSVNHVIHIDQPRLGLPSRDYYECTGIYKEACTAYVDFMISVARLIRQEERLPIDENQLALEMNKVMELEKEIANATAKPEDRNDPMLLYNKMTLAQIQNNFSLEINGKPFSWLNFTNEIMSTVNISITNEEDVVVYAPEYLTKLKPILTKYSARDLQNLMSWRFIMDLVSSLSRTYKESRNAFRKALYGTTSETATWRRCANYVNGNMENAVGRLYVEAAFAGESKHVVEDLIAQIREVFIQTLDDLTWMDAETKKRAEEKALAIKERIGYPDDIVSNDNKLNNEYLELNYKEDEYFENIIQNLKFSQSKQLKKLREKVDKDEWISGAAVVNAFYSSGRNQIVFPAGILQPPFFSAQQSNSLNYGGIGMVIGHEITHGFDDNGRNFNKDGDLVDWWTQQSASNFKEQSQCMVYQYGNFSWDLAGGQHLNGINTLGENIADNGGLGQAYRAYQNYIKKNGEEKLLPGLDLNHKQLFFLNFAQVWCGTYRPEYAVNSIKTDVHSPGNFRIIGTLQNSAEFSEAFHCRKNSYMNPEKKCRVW
Matrix metalloproteinase-24 (Homo sapiens), sequence (Q9Y5R2 whole entry): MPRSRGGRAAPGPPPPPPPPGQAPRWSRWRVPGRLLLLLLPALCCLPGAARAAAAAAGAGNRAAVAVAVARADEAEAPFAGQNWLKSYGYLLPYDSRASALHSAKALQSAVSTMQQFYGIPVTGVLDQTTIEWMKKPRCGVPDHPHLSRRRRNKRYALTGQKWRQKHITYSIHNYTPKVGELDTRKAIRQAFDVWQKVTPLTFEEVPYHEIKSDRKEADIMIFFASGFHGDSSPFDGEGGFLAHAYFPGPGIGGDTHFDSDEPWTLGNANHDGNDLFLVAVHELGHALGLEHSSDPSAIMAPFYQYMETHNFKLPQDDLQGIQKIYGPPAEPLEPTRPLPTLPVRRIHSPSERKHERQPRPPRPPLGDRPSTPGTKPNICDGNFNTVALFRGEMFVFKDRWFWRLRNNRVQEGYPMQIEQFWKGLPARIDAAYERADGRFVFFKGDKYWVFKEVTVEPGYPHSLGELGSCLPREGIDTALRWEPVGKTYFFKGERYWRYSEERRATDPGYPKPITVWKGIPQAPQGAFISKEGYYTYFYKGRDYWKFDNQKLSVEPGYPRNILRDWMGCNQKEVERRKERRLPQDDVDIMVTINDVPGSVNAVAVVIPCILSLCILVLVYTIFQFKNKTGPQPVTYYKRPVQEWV
Matrix metalloproteinase-16 (Homo sapiens), sequence (P51512 whole entry): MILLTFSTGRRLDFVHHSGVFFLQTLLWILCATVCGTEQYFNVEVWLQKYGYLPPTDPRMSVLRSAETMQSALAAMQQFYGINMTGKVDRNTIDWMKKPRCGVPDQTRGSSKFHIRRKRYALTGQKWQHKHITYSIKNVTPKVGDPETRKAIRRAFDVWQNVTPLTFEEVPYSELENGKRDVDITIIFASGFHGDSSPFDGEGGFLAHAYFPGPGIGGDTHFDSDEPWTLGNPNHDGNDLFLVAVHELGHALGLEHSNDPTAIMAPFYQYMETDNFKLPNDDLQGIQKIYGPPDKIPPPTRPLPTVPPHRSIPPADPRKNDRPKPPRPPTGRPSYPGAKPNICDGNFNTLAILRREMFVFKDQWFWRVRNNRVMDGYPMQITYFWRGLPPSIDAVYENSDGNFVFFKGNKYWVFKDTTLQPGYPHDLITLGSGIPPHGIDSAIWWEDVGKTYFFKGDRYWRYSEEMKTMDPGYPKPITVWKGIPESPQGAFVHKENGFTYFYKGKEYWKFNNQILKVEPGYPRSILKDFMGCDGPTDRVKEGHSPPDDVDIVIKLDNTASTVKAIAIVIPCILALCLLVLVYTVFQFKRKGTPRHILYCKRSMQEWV

Row | Activity [1] | Activity [2] | Activity [3] | pIC50 [4] | Activity (Neutrophil collagenase [5]) | Activity [6] | Activity [7] | Activity [8] | pIC50 (Neutrophil collagenase [9]) | Activity [10] | Activity [11] | Activity [12] | Activity [13] | pIC50 (Collagenase 3) | Activity [14] | Activity [15] | Activity [16] | Activity [17] | Activity [18] | SMILES
1 | inactive | inactive | inactive | < 4.00 | inactive | inactive | inactive | inactive | < 4.00 | inactive | inactive | inactive | inactive | 4.70 | inactive | inactive | inactive | inactive | inactive | COc1ccc(CSc2nc(C)cc(O)n2)cc1
2 | inactive | inactive | inactive | < 4.00 | inactive | inactive | inactive | inactive | < 4.00 | inactive | inactive | inactive | inactive | 5.42 | inactive | inactive | inactive | inactive | inactive | Oc1nc(SCc2ccc(Cl)cc2)nc2c1CCC2
